Data: paper PMC10610910 (Science Advances, 2023)

Key:
endogenous Xenopus BRCA2 = settings: Xenopus egg extract; ref [24]; cited from earlier work
[1] = SEC-MALS molecular mass / oligomeric state; type: physicochemical; settings: 25 mM tris-HCl pH 7.5, 250 mM NaCl, 5 mM β-mercaptoethanol, n = 2
SEC-SAXS of free HSF2BP = type: physicochemical
Summary of the method: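 Free HSF2BP was loaded at 6 mg/ml onto a BIOSEC 3 column in 25 mM tris-HCl pH 7.5, 250 mM NaCl, 5 mM β-mercaptoethanol, with synchrotron scattering recorded every second during elution. Curves across the elution peak were summed. P(r) was derived so that its Fourier transform fits the SAXS curve.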

[2] = tested on: interstrand crosslink repair (pICL) in Xenopus egg extract; settings: Xenopus and human HSF2BP, ref [24]; cited from earlier work
HSF2BP [3] = molecular target: T1, HSF2BP (Homo sapiens, UniProt O75031); assay: Mass photometry; type: physicochemical; settings: 25-100 nM
T1 sequence (O75031 1-334): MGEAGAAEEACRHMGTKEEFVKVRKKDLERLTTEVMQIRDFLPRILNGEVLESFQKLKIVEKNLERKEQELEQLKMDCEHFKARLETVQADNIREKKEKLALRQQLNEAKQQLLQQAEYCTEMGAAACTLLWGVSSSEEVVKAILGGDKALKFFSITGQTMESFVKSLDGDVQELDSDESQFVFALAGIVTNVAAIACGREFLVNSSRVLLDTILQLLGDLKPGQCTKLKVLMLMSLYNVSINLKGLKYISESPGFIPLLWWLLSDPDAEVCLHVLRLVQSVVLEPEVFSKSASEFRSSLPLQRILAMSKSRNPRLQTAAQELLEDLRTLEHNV

HSF2BP [4] = molecular target: T1, HSF2BP; assay: Scanning force microscopy; type: physicochemical; settings: SFM on mica, in air; HSF2BP at 12 nM
Summary of the method: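 HSF2BP was diluted 10,000-fold to 12 nM in 25 mM tris-HCl pH 7.5, 250 mM NaCl, 5 mM β-mercaptoethanol. It was deposited for 30 s on freshly cleaved mica, rinsed with water, dried under filtered air, and imaged in air by SFM. Particle volume distributions were obtained by kernel density analysis.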

HeLa cells = type: cell-based, human; settings: HeLa stably producing the protein; MMC, cisplatin, talazoparib
Summary of the method: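 HeLa cells in DMEM with 10% fetal calf serum were stably co-transfected (PiggyBac) with GFP-HSF2BP and/or Flag-BRME1 variants, then selected with puromycin (1.5 μg/ml) and G418 (800 μg/ml) for 8 days; mixed populations were used. Seeded 100–1000 cells/well in technical duplicates, drugs added next day: MMC 2 h, cisplatin or talazoparib overnight. Coomassie-stained colonies counted on day 10.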

DNA = settings: ref [23]; cited from earlier work

B1: HSF2BP: human HSF2BP, full-length wild type; GFP-HSF2BP in HeLa cells (protein)
chain: MGEAGAAEEACRHMGTKEEFVKVRKKDLERLTTEVMQIRDFLPRILNGEVLESFQKLKIVEKNLERKEQELEQLKMDCEHFKARLETVQADNIREKKEKLALRQQLNEAKQQLLQQAEYCTEMGAAACTLLWGVSSSEEVVKAILGGDKALKFFSITGQTMESFVKSLDGDVQELDSDESQFVFALAGIVTNVAAIACGREFLVNSSRVLLDTILQLLGDLKPGQCTKLKVLMLMSLYNVSINLKGLKYISESPGFIPLLWWLLSDPDAEVCLHVLRLVQSVVLEPEVFSKSASEFRSSLPLQRILAMSKSRNPRLQTAAQELLEDLRTLEHNV
modifications: left off: His6, end not stated, cleaved
effect on BRCA2, in words (endogenous Xenopus BRCA2): leads to DNA crosslink-dependent proteasomal degradation of BRCA2 | apparent molar mass [1]: 136 ± 7 kDa | maximal distance (SEC-SAXS of free HSF2BP; P(r)): 250 Å | molar mass (I(0)) (SEC-SAXS of free HSF2BP; protein ~50 to 60 μM, pH 7.5, 293.15 K): 156 ± 21 kDa | effect on crosslink repair, in words [2]: inhibit replication-dependent restoration of the genetic information at the crosslink | effect on / state of HSF2BP oligomers, in words (HSF2BP [3]): at 25 nM, it is a mix of dimers and tetramers | particle volume, larger peak (HSF2BP [4]): ~190 nm^3 | particle volume, smaller peak (HSF2BP [4]): around 95 nm^3 | effect on cell resistance to DNA damage, in words (HeLa cells): sensitized cells to DNA damage | affinity for DNA, in words (DNA): no detectable affinity for DNA
